A selection: hits, their analogues and other compounds. The true share with any hit is near 4.3%.
Rin1-Abl PPI inh: inhibitors of Rin1-Abl protein binding, primary screen, biochemical, TR-FRET; inhibition, % at 7.35 µM; 360,000 compounds, 0.4% hits; in the data active = inhibition above about 5%, passing the limit was not always enough
ALR H2O2 inh: inhibitors of human ALR sulfhydryl oxidase, primary screen, biochemical, H2O2 detection, HRP-luminol luminescence, single point | FAD-linked sulfhydryl oxidase ALR (Homo sapiens), P55789 | purified ALR, DTT oxidation | inhibition, % (no concentration beside the values) | 290,000 compounds, 3.8% hits | AID 485317, 2010;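 active = mean replicate inhibition above about 79%, with every replicate also reaching it, limit read from the data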
PREPL inhibitor: PREPL enzyme inhibitors, primary screen, biochemical, fluorescence polarization; 320,000 compounds, 0.68% hits; recombinant PREPL, fluorescence polarization activity-based probe; AID 2751, 2010; inhibition, % at 5.96 µM; in the data active = inhibition above about 43%;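 also: 0% = enzyme with DMSO and 100% = wells lacking enzyme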
UBC9 SUMO inh: inhibitors of in vitro SUMOylation cascade, primary screen, biochemical, HTRF, uHTS | HTRF SUMOylation assay, SAE1/SAE2 + UBC9 | inhibition, % at 35 µM | 290,000 compounds, 0.36% hits | AID 2006, 2009; in the data active = inhibition above about 50%, passing the limit was not always enough
RBBP9 inhibitor: human RBBP9 inhibitors, primary screen, biochemical, fluorescence polarization, FP-Rh probe, HTS; recombinant RBBP9; 220,000 compounds, 0.2% hits; inhibition, % at 7.94 µM; AID 1515, 2009;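 active = inhibition above the campaign mean of all tested compounds plus 3 SD, cut at about 14% in these data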;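 also: plate controls were DMSO wells with RBBP9 for no effect and wells lacking RBBP9 protein for full effect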
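Test system: recombinant human RBBP9; Timing: 30 min then 45 min, 25 °C; Detection: fluorescence polarization; Control set: RBBP9 with DMSO as uninhibited control, no-protein wells as full inhibition; Compound dosing: one concentration, 7.94 µM nominal, 0.794% DMSO; Probe or stimulus: FP-Rh activity-based probe, 375 nM before mixing.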
UBC13 inh: UBC13 polyubiquitin chain formation inhibitors, primary screen, biochemical, TR-FRET, uHTS | inhibition, % at 20 µM | 330,000 compounds, 0.47% hits | AID 485273, 2010; in the data active = inhibition above about 45%, passing the limit was not always enough
Target sequence (P61088 whole entry, looked up): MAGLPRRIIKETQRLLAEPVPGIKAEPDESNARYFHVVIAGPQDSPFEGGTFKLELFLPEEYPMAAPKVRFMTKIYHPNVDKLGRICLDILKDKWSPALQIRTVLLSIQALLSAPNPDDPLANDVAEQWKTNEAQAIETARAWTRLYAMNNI
Casp3 counter: CASP3 inhibitor validation, counterassay for project on UBE2N polyubiquitination blockers, biochemical, one dose | AID 488856, 2010 | 1,400 compounds, 4% hits | Recombinant caspase-3, Caspase-Glo 3/7 luminescence, 60 min | inhibition, % at 20 µM | shares compounds with UBC13 inh;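 active = mean inhibition across replicates above about 26%, limit read from the data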;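 also: plate controls were DMSO with caspase-3 for no effect and DMSO wells lacking enzyme for full effect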
Target sequence (P42574 whole entry, looked up): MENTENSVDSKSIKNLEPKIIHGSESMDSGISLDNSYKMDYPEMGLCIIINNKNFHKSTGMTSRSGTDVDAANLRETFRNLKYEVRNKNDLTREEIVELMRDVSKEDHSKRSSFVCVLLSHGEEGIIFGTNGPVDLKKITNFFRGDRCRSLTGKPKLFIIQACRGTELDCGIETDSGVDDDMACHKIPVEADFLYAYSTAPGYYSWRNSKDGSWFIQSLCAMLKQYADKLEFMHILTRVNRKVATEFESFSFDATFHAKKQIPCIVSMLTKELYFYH
UBC13 confirm: UBC13 polyubiquitination inhibitors, single-point retest, confirmation, biochemical, TR-FRET, single concentration; shares compounds with UBC13 inh; inhibition, % at 10 µM; 1,400 compounds, 68% hits; AID 488859, 2010; in the data active = inhibition above about 45%
Numbers without * were called inactive.

How did Cn1ncc2c(Nc3ccc(Cl)c(Cl)c3)ncnc21 do in these assays?
Rin1-Abl PPI inh: 0; PREPL inhibitor: -14; UBC13 inh: 11

Results for O=C(NC(c1ccc(-c2ccccc2)cc1)c1cnccn1)C1CCN(CCN2C(=O)c3ccccc3C2=O)CC1 (centres undefined) ?
Rin1-Abl PPI inh: 3

Results for O=C(CBr)Nc1c2c(nn1-c1ccccc1)CSC2 ?
Rin1-Abl PPI inh: 3; ALR H2O2 inh: -2; PREPL inhibitor: 5; UBC9 SUMO inh: 14; UBC13 inh: -4

How did NC(=O)CCCn1c(C(=O)c2cc(Cl)c(N)c(Cl)c2)c2ccc(C(F)(F)F)cc2[n+]1[O-] do in these assays?
Rin1-Abl PPI inh: -1; ALR H2O2 inh: 28; PREPL inhibitor: 6; UBC13 inh: 97*; Casp3 counter: 1; UBC13 confirm: 93*

Results for O=C(COc1ccc(Cl)cc1)OCC(=O)N1CCCc2ccccc21 ?
Rin1-Abl PPI inh: 0; ALR H2O2 inh: -2; PREPL inhibitor: -3; UBC9 SUMO inh: -4; RBBP9 inhibitor: -8; UBC13 inh: 63*; Casp3 counter: -3; UBC13 confirm: -3

What do the screens show for `COC(=O)C1=C(C)N(Cc2ccccc2)C(=NCc2cccc(Cl)c2)N[C@H]1c1cccc(F)c1`?
Rin1-Abl PPI inh: 4; ALR H2O2 inh: -9; PREPL inhibitor: -61; UBC13 inh: 72*; Casp3 counter: -1; UBC13 confirm: 86*

Results for CC1(C)C/C(=N\NC(=S)Nc2ccccc2F)c2cc(O)ccc2O1 ?
Rin1-Abl PPI inh: -1; ALR H2O2 inh: 30; PREPL inhibitor: 19; UBC9 SUMO inh: -14; RBBP9 inhibitor: 1; UBC13 inh: 1

What do the screens show for `O=C(Nc1ccc(C(=O)NCCCN2CCN(c3ccc(F)cc3)CC2)cc1)C1=CSCCO1`?
Rin1-Abl PPI inh: 0; ALR H2O2 inh: 2; PREPL inhibitor: 22; UBC9 SUMO inh: 2; UBC13 inh: 65*; Casp3 counter: -1; UBC13 confirm: 97*

What do the screens show for `COc1cccc(OCC(=O)NNC(=S)Nc2ccc(Cl)cc2Cl)c1`?
Rin1-Abl PPI inh: -1; PREPL inhibitor: -4; UBC9 SUMO inh: -56; RBBP9 inhibitor: 1; UBC13 inh: -13

How did OC(c1cc(C(F)(F)F)nc2c(C(F)(F)F)cccc12)C1CCCCN1 (centres undefined) do in these assays?
Rin1-Abl PPI inh: 1; ALR H2O2 inh: -4; PREPL inhibitor: -11; UBC13 inh: 68*; Casp3 counter: -6; UBC13 confirm: 49*

Screening results deposited in PubChem by several laboratories.
